Assay [1] concerns Plasmodium falciparum. Kind of assay: In vitro antimalarial activity against multidrug-resistant Plasmodium falciparum K1. It is filed as functional, organism-based. The method in brief: (§1)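 Cultured P. falciparum K1 (multidrug-resistant) tested by microculture radioisotope technique (Desjardins); growth measured as [3H]hypoxanthine uptake; EC50 taken as the concentration giving 50% reduction in parasite growth; chloroquine diphosphate and artemisinin as standards.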

The test system of assay [2] is Mycobacterium tuberculosis. Kind of assay: Growth inhibitory activity against Mycobacterium tuberculosis H37R. It is filed as functional. The method, boiled down: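 M. tuberculosis H37Ra growth inhibition measured by microplate Alamar Blue assay (MABA); read-out as MIC; isoniazid and kanamycin sulfate run as reference drugs.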
Assay [3] in a line: Cytotoxicity against african green monkey kidney fibroblast (vero cell). It is filed as functional, cell-based. To be noted: Chlorocebus sabaeus. The method, boiled down: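 Vero (African green monkey kidney fibroblast) cytotoxicity run by the colorimetric method of Skehan and co-workers.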
Assay [4] concerns Plasmodium falciparum. Briefly: In vitro antimalarial activity against multidrug-resistant Plasmodium falciparum K1; Not active. In kind it is functional, organism-based. The method in brief:
as §1

The test system of assay [5] is Vero. Briefly: Cytotoxicity against african green monkey kidney fibroblast (vero cell) at a concentration less than 50 ug/mL; Inactive. It is filed as functional, cell-based. As to conditions: Chlorocebus sabaeus.

Values after ≈ are worked out from the molar mass of the structure shown. Active and inactive are the calls of the source. The rule behind the calls is not given here.

By EC50 is commonly meant the concentration at which the effect is half-maximal. As for `CCN(CC)CCCC(C)Nc1ccnc2cc(Cl)ccc12.O=P(O)(O)O.O=P(O)(O)O` (stereo unspecified) [CHLOROQUINE PHOSPHATE], in assay [1], the EC50 came to 0.16 µg/mL.
Broadly, the MIC is the lowest concentration that inhibits growth of the organism. The term IC50 denotes the midpoint of a concentration-inhibition curve. In assay [2], `CCC[C@]1(C(=O)OCC)CC[C@@]2(c3ccccc3)O[N@@]12` returned an MIC of 100 µg/mL (≈ 363 µM). Also, in assay [1], the concentration for a half-maximal effect (EC50) was found to be 21.7 µg/mL (≈ 78.8 µM). This compound also returned an IC50 in assay [3] of 28.9 µg/mL (≈ 105 µM).
With `CCOC(=O)[C@]1(CCC2OCCO2)CC[C@@]2(c3ccccc3)O[N@@]12`, the IA result in assay [4] was “inactive”. In assay [3], this compound gave an IC50 of more than 50 µg/mL.
On to `CCOC(=O)[C@@]1(CCCc2ccccc2)CC[C@@]2(c3ccccc3)O[N@@]12`, for which the IA result in assay [5] was “inactive”. It took 200 µg/mL (≈ 569 µM) to inhibit growth in assay [2] (MIC). In addition, it took 2.9 µg/mL (≈ 8.25 µM) to reach a half-maximal effect in assay [1] (EC50).
In assay [2], `NNC(=O)c1ccncc1` [ISONIAZID] came in with an MIC of 0.05 µg/mL (≈ 0.365 µM).
In assay [3], `Cc1c2ccncc2c(C)c2c1[nH]c1ccccc12` [ELLIPTECINE] registered an IC50 of 1 µg/mL (≈ 4.06 µM).
On to `CCCC[C@@]1(C(=O)OCC)CC[C@@]2(c3ccccc3)O[N@@]12`, for which the IA entry in assay [5] and in assay [4] was “inactive” throughout. In addition, the MIC in assay [2] was determined as 100 µg/mL (≈ 346 µM).
As to `CCCCC[C@@]1(C(=O)OCC)CC[C@@]2(c3ccccc3)O[N@@]12`, the IA result in assay [4] is “inactive”. In assay [2], this compound displayed an MIC of 100 µg/mL (≈ 330 µM). The compound further registered an IC50 in assay [3] of more than 50 µg/mL.
`CCOC(=O)[C@@]1(CCC2OCCO2)CC[C@@]2(c3ccccc3)O[N@@]12` had a minimal inhibitory concentration (MIC) in assay [2] of 200 µg/mL (≈ 600 µM). The compound further displayed an EC50 in assay [1] of 14.7 µg/mL (≈ 44.1 µM). The half-inhibitory concentration (IC50) in assay [3] is more than 50 µg/mL.
With `C=CCCC[C@]1(C(=O)OCC)CC[C@@]2(c3ccccc3)O[N@@]12`, the EC50 in assay [1] worked out at 13.9 µg/mL (≈ 46.1 µM).
Take `CCCCC[C@]1(C(=O)OCC)CC[C@@]2(c3ccccc3)O[N@@]12`: the IA result in assay [5] was “inactive”. For the same compound, the MIC in assay [2] was 100 µg/mL (≈ 330 µM). Moreover, it took 3.1 µg/mL (≈ 10.2 µM) to reach a half-maximal effect in assay [1] (EC50).
Take `CCOC(=O)[C@]1(C2C[C@H]2C(=O)OC)CC[C@@]2(c3ccccc3)O[N@]21` (stereo partly specified): in assay [4], the IA entry is “inactive”. In assay [2], this compound registered an MIC of 200 µg/mL (≈ 604 µM). The IC50 in assay [3] is more than 50 µg/mL.
For the compound `CCCC[C@]1(C(=O)OCC)CC[C@@]2(c3ccccc3)O[N@@]12`, the IA result in assay [5] was “inactive”. In assay [2], this compound came in with an MIC of 100 µg/mL (≈ 346 µM). The compound further had an EC50 in assay [1] of 2.4 µg/mL (≈ 8.29 µM).
`CCOC(=O)[C@@]1(C2C[C@H]2C(=O)OC)CC[C@@]2(c3ccccc3)O[N@]21` (stereo partly specified) came in with an MIC in assay [2] of 100 µg/mL (≈ 302 µM). In assay [1], this compound gave an EC50 of 15.9 µg/mL (≈ 48 µM). The IC50 in assay [3] is 43.4 µg/mL (≈ 131 µM).
As to `CCOC(=O)[C@]1(CCCc2ccccc2)CC[C@@]2(c3ccccc3)O[N@@]12`, the IA entry in assay [4] is “inactive”. This compound also returned an MIC in assay [2] of 25 µg/mL (≈ 71.1 µM). The compound further had an IC50 in assay [3] of more than 50 µg/mL.
On to `CCOC(=O)[C@@]1(C)CC[C@@]2(c3ccccc3)O[N@]21`, for which the MIC in assay [2] was 200 µg/mL (≈ 809 µM). The same compound gave a concentration giving a half-maximal response (EC50) in assay [1] of 4.6 µg/mL (≈ 18.6 µM). Also, the half-maximal inhibitory concentration (IC50) in assay [3] is more than 50 µg/mL.
Regarding `C[C@@H]1CC[C@H]2[C@@H](C)C(=O)O[C@@H]3O[C@@]4(C)CC[C@@H]1[C@]32OO4` [ARTEMISININ], in assay [1], the half-maximal effective concentration (EC50) was 0.0011 µg/mL (≈ 0.0039 µM).
Consider `CCOC(=O)[C@]1(C)CC[C@@]2(c3ccccc3)O[N@@]12`, for which it took 200 µg/mL (≈ 809 µM) to inhibit growth in assay [2] (MIC). The compound further displayed a half-inhibitory concentration (IC50) in assay [3] of more than 50 µg/mL.
In the case of `C=CCC[C@]1(C(=O)OCC)CC[C@@]2(c3ccccc3)O[N@@]12`, the EC50 in assay [1] worked out at 44.2 µg/mL (≈ 154 µM).
The compound `CCC[C@@]1(C(=O)OCC)CC[C@@]2(c3ccccc3)O[N@@]12` returned an MIC in assay [2] of 100 µg/mL (≈ 363 µM). In assay [3], this compound returned an IC50 of more than 50 µg/mL.
As to `CCOC(=O)[C@@]1(CCC=C(C)C)CC[C@@]2(c3ccccc3)O[N@@]12`, a half-maximal response in assay [1] (EC50) required 21.9 µg/mL (≈ 69.4 µM).

(Values after ChEMBL document CHEMBL1145788, “Synthesis of ethyl 5-phenyl-6-oxa-1-azabicyclo[3.1.0]hexane-2-carboxylate derivatives and evaluation of their antimalarial activities” (J Med Chem, 2003).)
